Experiments:
Hh-dependent hair growth = assay: Hh-dependent hair regrowth after depilation; assay type: in vivo, mouse; settings: C57BL female mice, topical 30 µl of 0.5 mM daily for 2 weeks
In short: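 Eight-week-old female C57BL/6 mice in telogen phase had the dorsum shaved. The lower half of the shaved area was depilated with Nair for 2 min and rinsed with water. Test compound in 95% acetone/5% DMSO, or vehicle alone, was applied topically to the depilated skin. Brief 3% isoflurane anaesthesia was used for all procedures. Five mice per group; hair regrowth assessed at 2 weeks.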

[1] = Storage stability in solution; assay type: physicochemical; settings: room temperature, DMSO or methanolic solution, 1 week
[2] = target: Smo-D473H mutant receptor (Homo sapiens, UniProt Q99835, D473H); assay type: binding; settings: for displacement of [3H]-cyclopamine from Smo-D473H: U2OS cells overexpressing Smo-D473H, competitor up to 10 µM
[3] = test system: Smo-633 receptor and βarr2-GFP; assay: Smo/βarr2-GFP translocation primary high-throughput confocal imaging assay; assay type: cell-based; settings: U2OS cells stably expressing Smo-633 and βarr2-GFP; 5 µM, 6 hours
wild-type Smo = wild-type Smo (Homo sapiens, UniProt Q99835); assay type: binding; settings: 25 nM [3H]-cyclopamine; competitor 0 – 10 µM
[4] = target: vasopressin2 receptor (V2R) (Homo sapiens, UniProt P30518); assay: V2R/βarr2-GFP aggregation control assay; assay type: cell-based; settings: arginine vasopressin stimulated cells; Supplementary Figure 3
[5] = test system: Shh-induced Gli reporter activity; settings: 1 µM concentration; cited from earlier work

Smo-D473H mutant receptor, sequence (Q99835 28-787 D473H): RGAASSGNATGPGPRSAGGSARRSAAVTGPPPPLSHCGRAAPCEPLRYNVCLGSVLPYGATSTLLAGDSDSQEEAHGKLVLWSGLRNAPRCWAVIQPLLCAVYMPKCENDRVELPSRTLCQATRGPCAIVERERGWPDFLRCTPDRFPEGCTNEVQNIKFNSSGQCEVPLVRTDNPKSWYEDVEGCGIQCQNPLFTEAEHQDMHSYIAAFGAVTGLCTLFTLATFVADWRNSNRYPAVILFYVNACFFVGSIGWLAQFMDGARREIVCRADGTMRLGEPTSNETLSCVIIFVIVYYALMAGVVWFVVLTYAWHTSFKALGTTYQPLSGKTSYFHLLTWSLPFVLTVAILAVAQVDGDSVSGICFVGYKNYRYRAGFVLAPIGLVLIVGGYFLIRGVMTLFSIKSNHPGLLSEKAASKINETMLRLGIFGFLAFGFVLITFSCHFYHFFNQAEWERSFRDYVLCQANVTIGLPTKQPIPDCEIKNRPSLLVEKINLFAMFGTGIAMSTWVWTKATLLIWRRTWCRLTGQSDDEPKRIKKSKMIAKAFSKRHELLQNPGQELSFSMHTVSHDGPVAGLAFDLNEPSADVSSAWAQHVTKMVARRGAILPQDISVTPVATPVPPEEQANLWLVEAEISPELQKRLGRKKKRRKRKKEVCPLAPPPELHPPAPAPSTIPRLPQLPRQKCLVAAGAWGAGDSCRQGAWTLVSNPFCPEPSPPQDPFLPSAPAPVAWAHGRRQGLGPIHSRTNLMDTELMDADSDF
wild-type Smo, sequence (Q99835 28-787): as the sequence (Q99835 28-787 D473H) above, with H446D counted along it
vasopressin2 receptor (V2R), sequence (P30518 whole entry, species assumed): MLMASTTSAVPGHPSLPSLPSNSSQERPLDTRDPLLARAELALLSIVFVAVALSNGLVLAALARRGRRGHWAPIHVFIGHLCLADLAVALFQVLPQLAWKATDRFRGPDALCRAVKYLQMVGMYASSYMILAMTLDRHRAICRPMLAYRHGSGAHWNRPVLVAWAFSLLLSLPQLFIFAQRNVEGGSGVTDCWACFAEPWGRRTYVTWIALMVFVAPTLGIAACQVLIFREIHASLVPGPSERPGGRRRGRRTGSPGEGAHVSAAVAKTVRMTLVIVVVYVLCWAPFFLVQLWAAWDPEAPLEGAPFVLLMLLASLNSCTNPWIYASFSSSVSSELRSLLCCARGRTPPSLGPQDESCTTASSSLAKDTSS

Row | activity after storage in solution [1] | displacement of [3H]-cyclopamine from Smo-D473H [2] | right shift in affinity, SmoD473H versus wild-type Smo ([2]; ratio of Ki mutant / wild-type) | displacement of [3H]-cyclopamine from wild-type Smo (wild-type Smo) | aggregation of V2R and βarr2-GFP [4] | binding affinity to the mutant receptor (Ki not determinable) ([2]; Smo-D473H, up to 10 uM) | SMILES | Hh-induced hair growth (Hh-dependent hair growth) | inhibition of intracellular βarr2-GFP aggregation [3] | inhibition of Gli-reporter activity at 1 µM [5]
1 | retained activity | completely displace | approximately 13 fold | completely displaced | not inhibited |  | O=C(NC1CCN(Cc2ccc(N3CCC(NC(=O)c4cccc(-c5cccnc5)c4)CC3)nc2)CC1)c1cccc(-c2cccnc2)c1 [Compound A8] | largely inhibited | confirmed | 
2 |  | only partially displaced |  | completely displaced |  |  | CS(=O)(=O)c1ccc(C(=O)Nc2ccc(Cl)c(-c3ccccn3)c2)c(Cl)c1 [GDC-0449, Vismodegib] |  |  | 
3 |  | largely ineffective |  | completely displaced |  | too weak | Cc1c(C(=O)Nc2ccc(N3C[C@@H](C)O[C@@H](C)C3)nc2)cccc1-c1ccc(OC(F)(F)F)cc1 [LDE-225, Erismodegib] |  |  | 

Row | SMILES | activity after storage in solution [1] | displacement of [3H]-cyclopamine from Smo-D473H [2] | right shift in affinity, SmoD473H versus wild-type Smo ([2]; ratio of Ki mutant / wild-type) | displacement of [3H]-cyclopamine from wild-type Smo (wild-type Smo) | aggregation of V2R and βarr2-GFP [4] | binding affinity to the mutant receptor (Ki not determinable) ([2]; Smo-D473H, up to 10 uM) | Hh-induced hair growth (Hh-dependent hair growth) | inhibition of intracellular βarr2-GFP aggregation [3] | inhibition of Gli-reporter activity at 1 µM [5]
4 | CC1=C2C[C@H]3[C@@H](CC=C4C[C@@H](O)CC[C@@]43C)[C@@H]2CC[C@]12O[C@@H]1C[C@H](C)CN[C@H]1[C@H]2C [cyclopamine] |  | completely displace |  | completely displaced |  |  |  | inhibits the aggregation of βarr2-GFP | strong inhibition

Reference: PMC3501270 (Bioorganic & medicinal chemistry, 2012)
